Here are results for 2 compounds from ChEMBL document CHEMBL1781943, “Molluscicidal metabolites from an assemblage of Palmyra Atoll cyanobacteria” (J Nat Prod, 2011).

The term LC50 denotes the concentration that kills 50% of the test population.

The source made the active and inactive calls. No cut-off for these calls is given here.

One data set concerns NCI-H460. The data set can be described thus: Cytotoxicity against human H460 cells up to 100 uM. In kind it is cell-based.
Another data set relates to Biomphalaria glabrata. Nature of the data set: Molluscicidal activity against Biomphalaria glabrata assessed as mortality after 24 hrs. Type of data set: functional. A digest of the protocol: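 Test organism: the snail Biomphalaria glabrata. Pure compound was made up as a 20 mg/mL stock in EtOH, and an aliquot of this stock was diluted with distilled water to give the snail exposure solution. Snails were scored for death, and LC50 values were reported.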

For the next data set, the system named is Staphylococcus aureus. The data set can be described thus: Antibacterial activity against methicillin-resistant Staphylococcus aureus. In kind it is functional, organism-based.
Data set [1] can be described thus: Cytotoxicity against mouse Neuro2a cells up to 100 uM. In kind it is cell-based. The note with it: n2a.
Another data set concerns Candida albicans. The data set can be described thus: Antifungal activity against Candida albicans. Type of data set: functional, organism-based.

With `COC(/C=C/CO)=C/C(=O)N1C(=O)C=C[C@@H]1C` [PALMYRROLINONE], the Activity result (in the data set on NCI-H460; in data set [1]) was “Non-toxic” each time. In the data set with Biomphalaria glabrata, the LC50 came to 6 µM. The outcome in the data set on Staphylococcus aureus and with Candida albicans was inactive.

For `COC1=CC(=O)S[C@@H](CO)C1` [THIOPALMYRONE], the Activity result (with NCI-H460; in data set [1]) was “Non-toxic” throughout. In addition, the LC50 in the data set with Biomphalaria glabrata was found to be 8.3 µM. The result in the data set on Staphylococcus aureus and in the data set on Candida albicans was inactive.
